Results as given in ChEMBL document CHEMBL4513216, “Probing the Open Global Health Chemical Diversity Library for Multistage-Active Starting Points for Next-Generation Antimalarials” (ACS Infect Dis, 2020).

Assay: Toxicity liver stage against HepG2, at 10uM
Type: cell-based
Set-up: test concentration 10 uM, cell line HepG2-A16-CD81EGFP
Conditions: human, HepG2-A16-CD81EGFP cells; read-out: INHIBITION
Summary of the method: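 Uninfected HepG2-A16-CD81EGFP cells, 3 × 10^3 per well, 1536-well, plated on prespotted compound at 10 μM final, parasite-free screening media added to match infected plates; puromycin 10 μM positive, DMSO 0.5% negative; run in parallel with 48 h PbLuc assay at 37 °C, 5% CO2; viability by CellTiter-Glo luminescence, normalized to controls.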

Row | Compound | cytotoxicity at 10 µM
1 | FC(F)(F)c1ccc2nc([C@H]3CCN(C4CCCCC4)C3)[nH]c2c1 | -0.668%
2 | Cn1c(CN2CCCCC2)cc(=O)c(O)c1CN1CCCCC1 | -2.34%
3 | CC(C)n1ncc2c1NC(=O)CC21C(=O)Nc2c(Cl)ccc(Cl)c21 (stereo not given) | 1.19%
4 | O=C(Nc1nc2c(s1)CN(S(=O)(=O)C1CC1)CC2)c1ccc(Cl)s1 | 21.3%
5 | CN1CCCC(C(=O)N2CCC(Oc3ccc(C#N)cn3)CC2)C1 (stereo not given) | -5.6%
6 | CCS(=O)(=O)NCc1nc(C)cc(N2CCCCC2)n1 | 6.79%
7 | CC1N(CC2CC2)C(=O)COC12CCN(C(=O)c1cccs1)CC2 (stereo not given) | -3.64%
8 | O=C(c1cc(F)cc(F)c1)N1CCC2(CC1)CC2 | 5.04%
9 | Cc1noc(C)c1CN1C[C@@H](OCC(=O)N(C)C)[C@H]2OCCC[C@H]21 | 12.1%
10 | CCN(CC)S(=O)(=O)N1CC[C@H](c2ccccc2)[C@@H]2[C@H]1CCCCN2C | 3.74%
11 | Nc1cc(-c2cccs2)nn(CC(=O)N2CCc3ccccc32)c1=O | -10%
12 | c1cnc(N2CCCC(c3cc4cccnc4[nH]3)C2)nc1 (stereo not given) | -9.42%
13 | CSc1ccc(CN2CCCC3(CNC(=O)c4ccccc4O3)C2)cc1 (stereo not given) | 3.52%
14 | Cc1cc(C)c2cc(CNC3CCCCC3)c3nn(C)c(=O)n3c2c1 | -4.55%
15 | COc1ccc(C2Nc3cc(Cl)ccc3C3=NCCN32)cc1OC (stereo not given) | 1.05%
16 | O=C(O)c1ccc(S(=O)(=O)Nc2cnn(CC(F)(F)F)c2)cc1 | -7.52%
17 | Cc1noc(C2CCCN(C(=O)c3scnc3Cl)C2)n1 (stereo not given) | 17.2%
18 | CCN1CCOC(CNCc2ccc(C)s2)C1 (stereo not given) | 2.35%
19 | O=C(NC1CCN(CC2CC2)C1)N1CCC(OC2CCCCC2)CC1 (stereo not given) | 4.75%
20 | COc1ccc(CNCc2cc(Br)c3c(c2)OCO3)cc1 | 12.1%
21 | COc1cccc(-c2ccc(CNC(=O)c3ccc(=O)n(C)c3)cc2)c1 | 22.3%
22 | Cc1nn(C)c(C)c1S(=O)(=O)NCC1(C(N)=O)CCOCC1 | 14.9%

Row | Compound | cytotoxicity at 10 µM
23 | c1cc(N2CCC(CN3CCOCC3)CC2)c2sccc2n1 | 10.8%
24 | c1cc2c(cc1CSCc1noc(C3CC3)n1)OCCO2 | 10.4%
25 | COc1cc(CNCCn2cc(C)cn2)c2c(c1)CC(C)O2 (stereo not given) | 19.1%
26 | COc1cc(CNCCn2cccn2)c2c(c1)CC(C)O2 (stereo not given) | 13.7%
27 | Cc1cc(C)c(CNC(=O)NCCNc2cnccn2)c(=O)[nH]1 | -43.6%
28 | O=C(Nc1ccc(Cl)cn1)C1CCCN(CCc2ccncc2)C1 (stereo not given) | -8.87%
29 | Cc1cnn(Cc2cc(F)ccc2F)c1NC(=O)CNC(=O)C1CC1 | 2.3%
30 | Cc1ccc(NC(=O)NCC2(N3CCOCC3)CCSC2)c(C)c1 (stereo not given) | 1.15%
31 | CCOCCN1CCN(Cc2nnc(C3CC3)o2)CC1C (stereo not given) | 12.9%
32 | CCc1noc(C(C)N(C)CC(=O)Nc2ccc(Br)cc2C)n1 (stereo not given) | 19.6%
33 | CCOc1cc(CN(C)CCCC#N)ccc1OC(F)F | -10.3%
34 | Cc1noc(CN2CC=C(c3c[nH]c4ncccc34)CC2)n1 | 44.7%
35 | CCC(Nc1ccc(Oc2ccc(C#N)cc2OC)cc1)C(N)=O (stereo not given) | 65.7%
36 | CC(NCc1cnc(C2CCC2)s1)c1cccc(-n2cccn2)c1 (stereo not given) | 2.34%
37 | COc1cc(NCc2ncc[nH]2)ccc1Br | 11.2%
38 | CC(=O)N(CCc1nc(-c2cc(C(N)=O)oc2C)cs1)C(C)C | 0.988%
39 | CNC(=O)CCN1CCCCCC1c1ccc(C)o1 (stereo not given) | -10.2%
40 | O=C(c1cc[nH]n1)N(Cc1ccccc1)CC1CCC1 | -6.74%
41 | COCCN1CCC(CNC(=O)c2cc(Cl)c[nH]2)CC1 | 5.2%
42 | c1ccc(CNc2ccccc2N2CCCC2)nc1 | 10.9%
43 | O=C1NCCN1C1CCN(c2ccnc(-c3ccccc3)n2)CC1 | 36.2%
44 | CCCN(C)CC1CCN(c2ccc(Br)c(C)n2)C1 (stereo not given) | 14.8%

Row | Compound | cytotoxicity at 10 µM
45 | CCOCCCC(=O)Nc1cc(C(N)=O)ccc1N1CCCCC1 | -48%
46 | CNc1nc(CNC(=O)Nc2ccc(OC(C)C)cc2F)cs1 | 61.2%
47 | Cc1ccc(CN2CCCC3(CCN(Cc4ccc(C)o4)C3)C2)o1 (stereo not given) | -107%
48 | Cn1cc(N2CC3(CCN(C(=O)c4cccn4C)CC3)OCC2=O)cn1 | -81.1%
49 | CC1=N[C@@]2(CC[C@@H]3CN(C(=O)NCc4cccc(F)c4)C[C@@H]32)C(=O)N1 | -73.4%
50 | CC(=O)N1CCC2(CCN(Cc3ccc(Cl)c(C(F)(F)F)c3)CC2)C1 | -81.9%
51 | Cc1ncc(-c2ccnc(NCCc3ccc(F)cc3)n2)c(=O)[nH]1 | -7.3%
52 | CC(C)Nc1nc2c(s1)C(=O)CN(C(=O)NCc1ccccc1)C2 | 75.6%
53 | COc1ccc2nc(CNC(=O)c3cc(C(C)C)no3)[nH]c2c1 | -0.527%
54 | CCn1cc(CN2CCCC(COc3ccc(F)cc3)C2)cn1 (stereo not given) | -59.6%
55 | CN1CCN(Cc2noc(CCc3nc(-c4ccccc4)no3)n2)CC1 | 6.41%
56 | O=C1O[C@@H]2CN(c3ccncc3)C[C@@H]2N1CCCc1ccc(F)cc1 | -3.73%
57 | CCOC(=O)c1ccc(N2CCN(Cc3c(C)nn(C)c3Cl)CC2)nc1 | 20.5%
58 | CCc1nc(N)nc(N(C)Cc2nncn2CCOC)c1C | -6.41%
59 | Cc1nc(NCc2noc(C3CCCO3)n2)c2sccc2n1 (stereo not given) | 50.2%
60 | O=C(NCc1cccnc1N1CCCC(O)C1)c1ccsc1 (stereo not given) | 14.3%
61 | COCCC(=O)NCC1COc2cc(OC)ccc2C1 (stereo not given) | 0.0723%
62 | Cc1nc(CNCc2cccnc2Oc2ccc(C)c(F)c2F)c[nH]1 | 6.87%
63 | FC(F)Oc1ccccc1CN1CCCC(c2nccn2CC2CC2)C1 (stereo not given) | 6.64%
64 | O=C(c1scc2c1OCCO2)N1CCOC(CCc2ccccc2)C1 (stereo not given) | 10.5%
65 | Cc1cc(CNC(=O)CCCN2CCCCC2)n(C)n1 | -10.3%
66 | COCC(=O)N1CCCN(Cc2c(C)nc3ccc(Cl)cn23)CC1 | 5.39%

Row | Compound | cytotoxicity at 10 µM
67 | Fc1cccc2ncnc(NCCCc3ccncc3)c12 | 7.02%
68 | CN(C)C1CCN(c2cc(-c3ccccc3)nc3ccnn23)C1 (stereo not given) | -53.5%
69 | CN(C)C(=O)CN1CCCN(CC2CCOc3ccccc3C2)CC1 (stereo not given) | -3.42%
70 | Cn1cnnc1CC1CCN(Cc2nn(C)c3cccc(Cl)c23)CC1 | -1.62%
71 | COc1ccc2c(c1)Cc1c-2nc(N)c(C#N)c1C1CCOC1 (stereo not given) | 24.4%
72 | Cc1nn(C)cc1-c1ccnc(N(C)Cc2cnn(C)c2)n1 | 19.9%
73 | CN1CCCC(CCC(=O)N2CCc3sc(C(=O)N(C)C)cc3C2)C1 (stereo not given) | 1.42%
74 | CC(C)N1CCC(C(=O)N2CCC(c3ccc(F)cc3)C2)CC1 (stereo not given) | -58.1%
75 | NCC1Cc2cc(Oc3cc(F)c(CN4CCCC4)c(F)c3)ccc2O1 (stereo not given) | -8.97%
76 | CN(CC1CCCCO1)c1nc(-c2cccnc2)nc2c1CCNC2 (stereo not given) | 3.01%
77 | Cc1cccc2sc(NC(=O)CN3CCCC(O)(CO)C3)nc12 (stereo not given) | 16.9%
78 | CSCc1ccc(N2CCC(C(O)Cc3ccccc3)CC2)nc1 (stereo not given) | 2.45%
79 | CCC(NC(=O)C1CCN(S(C)(=O)=O)CC1)c1ccc(OC)cc1 (stereo not given) | -1.82%
80 | Cc1nn(C)c2nc(N3CCC(C(O)Cc4ccccc4)CC3)sc12 (stereo not given) | 28.2%
81 | CO[C@H]1C[C@@H](O)C12CCN(C(=O)CCCOc1ccccc1)CC2 | -2.22%
82 | CC(C)c1nc(CN(C)Cc2cnc(N3CCOCC3)nc2)no1 | 10.1%
83 | Cc1noc(C)c1C(=O)NCc1ccc(N2CCC(C)CC2)nc1 | 8.43%
84 | Cc1cnn(CC2CN(Cc3nc4ccccc4s3)CCO2)c1 (stereo not given) | 0.639%
85 | O=C(CNCCn1cccn1)NCC1(c2ccccc2)CCC1 | -26.7%
86 | O=C1NCCN1C1CCCN(Cc2coc(-c3ccc(F)cc3)n2)C1 (stereo not given) | 8.63%
87 | Cc1ccc(CNCc2ccc(-n3nc(C)cc3C)nc2)cc1 | -0.164%
88 | CCOc1ccc(CN2CCN(C(=O)c3ccc(C)n3C)CC2)cc1 | 19.2%

Row | Compound | cytotoxicity at 10 µM
89 | c1ccc2sc(CN3CCOC(Cn4cccn4)C3)nc2c1 (stereo not given) | -10.2%
90 | CC(Cn1cccn1)NC(=O)N1CCN(Cc2cccnc2)CC1 (stereo not given) | -18.2%
91 | CC(O)CNCc1ccc(OCc2ccc3c(c2)OCCO3)cc1 (stereo not given) | -4.61%
92 | Cc1cc(C[C@@H]2CCC[C@H]2NCc2ccccc2F)on1 | -6.19%
93 | CC1(C)CC(N(Cc2cccnc2)Cc2cccc(F)c2)CC(C)(C)N1 | -6.41%
94 | Clc1ccc(C2(CNC3=NCCN3)CCCCC2)cc1 | 38.2%
95 | N#Cc1ccc(N2CCC3(CC2)CC(Oc2cccnc2)CO3)cc1 (stereo not given) | 50.9%
96 | Cc1nc2c(cc1C(=O)O)CCN(CC1CC1)CC2 | -154%
97 | Cn1cc(CNC2CCC(O)CC2)c(-c2cc3ccccc3o2)n1 (stereo not given) | -48%
98 | COCCC1COC2(CCN(C(=O)c3ccncc3)CC2)C1 (stereo not given) | -74.9%
99 | COCCN1CCc2cc(C(=O)NC(C)C)c(NCC(C)C)nc2CC1 | -163%
100 | c1ccc(COC[C@@H]2CCC[C@]23CN(Cc2nccs2)CCO3)nc1 | -65.4%
101 | CCS(=O)(=O)N1CCC2(CC1)CN(CC1CCOC1)c1ccccc12 (stereo not given) | -85.9%
102 | CC1=N[C@@]2(CC[C@@H]3CN(CC4CC4)C[C@@H]32)C(=O)N1CC(C)C | -84%
103 | c1cc(CNCc2ccc(-n3cncn3)nc2)cc(OC2CCCC2)c1 | 2.3%
104 | COc1cc(N2C[C@@H]3COC[C@]3(COc3ncccc3F)C2)ncn1 | -67.5%
105 | CCN(CC)Cc1cn2c(n1)CN(C(=O)Cc1ccsc1)CC2 | -143%
106 | CC(C)N(C)Cc1cn2c(n1)CN(C(=O)Cc1ccccc1)CC2 | -135%
107 | Cc1noc(C)c1CN1CC[C@@H](OCC2CC2)[C@@H](Cc2ccccc2)C1 | 11.5%
108 | Cc1ccc(CN2CCn3cc(CN4CCN(C)CC4)nc3C2)cc1 | -125%
109 | CCOc1cc(C=Cc2ncc(C(=O)NC)s2)ccc1OC | -0.58%
110 | CCOc1c(Br)cc(C2c3c(n[nH]c3C)N=C3COC(=O)C32)cc1OC (stereo not given) | 47.1%
